We go through 9 molecules from paper PMC6130786 (ACS Omega, 2018).

Broadly, the Ki is a dissociation constant, usually derived from enzyme kinetics or from competition with a known ligand. Read a high Ki as a looser hold on the target.

Test [1] has as its target Aβ fibrils (Homo sapiens, UniProt P05067). Put plainly: Thioflavin-T competition binding assay, Aβ fibrils. An outline of the steps: (§1)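 Fibrils were prepared per earlier work and held fixed at 1 μM. Thioflavin-T was 50 nM with Aβ fibrils and 4 μM with tau fibrils. Test compound at varying concentrations was diluted in 30 mM Tris-HCl pH 7.4 with 0.1% BSA. Incubation was 1.5 h at room temperature, and fluorescence was read at ex 440/30, em 485/20. EC50 came from a one-site competitive fit, Ki = EC50/(1+[ligand]/Kd), as mean ± SD of two assays.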

Test [2] addresses tau fibrils (Homo sapiens, UniProt P10636). Put plainly: Thioflavin-T competition binding assay, tau fibrils. An outline of the steps: as §1

Chain of tau fibrils (P10636 560-692 limits assumed): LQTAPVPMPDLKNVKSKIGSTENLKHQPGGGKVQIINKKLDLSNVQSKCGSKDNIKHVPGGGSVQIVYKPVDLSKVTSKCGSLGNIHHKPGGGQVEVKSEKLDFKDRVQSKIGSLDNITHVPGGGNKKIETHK
Chain of Aβ fibrils (P05067 672-713): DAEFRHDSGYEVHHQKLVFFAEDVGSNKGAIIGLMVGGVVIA

On to `COc1ccc(/C=C/C(=O)c2nccs2)cc1` [Compound 7, (E)-3-(4-Methoxyphenyl)-1-(thiazol-2-yl)prop-2-en-1-one], for which the Ki was more than 500 nM in test [1] and more than 1000 nM in test [2]. As for `COc1ccc(-c2cc(-c3nccs3)n[nH]2)cc1` [Compound 12, 2-(5-(4-Methoxyphenyl)-1H-pyrazol-3-yl)thiazole], the Ki in test [1] and in test [2] was more than 1000 nM in each case. `O=C(/C=C/c1ccc([N+](=O)[O-])cc1)c1nc2ccccc2s1` [Compound 6, (E)-1-(Benzo[d]thiazol-2-yl)-3-(4-nitrophenyl)prop-2-en-1-one] had an inhibition constant (Ki) in test [1] of 89 ± 26.9 nM. Take `O=C(/C=C/c1ccc([N+](=O)[O-])cc1)c1nccs1` [Compound 9, (E)-3-(4-Nitrophenyl)-1-(thiazol-2-yl)prop-2-en-1-one]: the affinity in test [1] corresponds to a Ki of 404 ± 80.6 nM. Consider `CN(C)c1ccc(/C=C/C(=O)c2nc3ccccc3s2)cc1` [Compound 5, (E)-1-(Benzo[d]thiazol-2-yl)-3-(4-(dimethylamino)phenyl)prop-2-en-1-one], for which the Ki in test [1] is 91 ± 12.7 nM. Turning to `CN(C)c1ccc(/C=C/C(=O)c2nccs2)cc1` [Compound 8, (E)-3-(4-(Dimethylamino)phenyl)-1-(thiazol-2-yl)prop-2-en-1-one], the inhibition constant Ki in test [1] amounted to 505 ± 49.5 nM; in test [2], 401 ± 118 nM. Take `COc1ccc(-c2cc(-c3nccs3)on2)cc1` [Compound 10, 3-(4-Methoxyphenyl)-5-(thiazol-2-yl)isoxazole]: the Ki in test [1] and in test [2] was more than 1000 nM in each case. On to `COc1ccc(/C=C/c2cc(-c3nccs3)[nH]n2)cc1` [Compound 13, (E)-2-(3-(4-Methoxystyryl)-1H-pyrazol-5-yl)thiazole], for which the Ki in test [1] is 327 ± 76.4 nM; in test [2], more than 1000 nM. The corresponding values for `COc1ccc(/C=C/C(=O)c2nc3ccccc3s2)cc1` [Compound 4, (E)-1-(Benzo[d]thiazol-2-yl)-3-(4-methoxyphenyl)prop-2-en-1-one] are 353 ± 29.7 nM and 716 ± 58.7 nM.
